Shown are actives, neighbours in structure and some others; about 2% of the full set was active somewhere.
UHRF1 MBD2 ctr: human UHRF1 methylated DNA binding inhibitors; Q96T88; inhibition, % at 4.4 µM; AID 687016; UHRF1 binding to methylated oligo, TR-FRET; 0.75% of 370,000 active; in the data active means inhibition above about 21%;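 further: UHRF1 SRA domain binding a hemimethylated CpG hairpin DNA probe; 0% = median of test compound wells and 100% = reference inhibitor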
ASAP1 GAP inh: blocks human ASAP1-stimulated Arf1 GTP hydrolysis. Q9ULH1. GDP FP detection. inhibition, % at 16.5 µM. 0.19% of 360,000 active;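 further: 0% = vehicle with enzyme and substrate and 100% = no enzyme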
TDP2 absorb: TDP2 (human) inhibition, absorbance primary screen; 0.34% of 370,000 active; recombinant TDP2, T5PNP hydrolysis, p-nitrophenol absorbance 415 nm; O95551; inhibition, % at 12.8 µM;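 active means inhibition above the mean of all tested compounds plus 3 SD, set per campaign, cut at about 25% in these data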;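 further: 0% = DMSO with enzyme and 100% = buffer with substrate but no TDP2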
Target sequence (O95551 whole entry, looked up): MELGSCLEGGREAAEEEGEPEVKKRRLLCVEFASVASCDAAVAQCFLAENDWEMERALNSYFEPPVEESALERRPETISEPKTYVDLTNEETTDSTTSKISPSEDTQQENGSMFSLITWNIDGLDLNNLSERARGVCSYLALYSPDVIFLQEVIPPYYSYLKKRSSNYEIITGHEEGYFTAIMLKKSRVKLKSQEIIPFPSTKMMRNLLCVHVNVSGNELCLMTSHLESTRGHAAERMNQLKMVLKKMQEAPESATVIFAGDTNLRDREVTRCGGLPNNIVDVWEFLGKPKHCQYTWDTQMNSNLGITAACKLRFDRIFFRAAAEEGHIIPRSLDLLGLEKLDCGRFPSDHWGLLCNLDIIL
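test system = human TDP2 enzyme | input = TDP2 enzyme at 120 nM final | medium = 50 mM Tris-HCl pH 7.5 with Mg2+, KCl, DTT, BSA | also added = T5PNP substrate, 5 mM | times = 2 h at 37 °C | technique = epi absorbance | benchmarks = high control without enzyme, low control DMSO plus TDP2 | replication = each compound tested once, singlicate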
LEDGF integ inh: blocks HIV-1 LEDGF/p75-dependent DNA integration; TR-FRET IN-LEDGF/p75 DNA integration, Eu/Cy5; 0.64% of 370,000 active; inhibition, % at 3.7 µM; AID 743269;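 active means inhibition above the screen-wide mean plus 3 SD, cut at about 13% in these data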;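 further: signal is the Cy5 over europium emission ratio at 671 and 618 nm; 0% = plate median of compound wells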
ARFGAP1 inhibitor: inhibitors of rat ARFGAP1; Q62848; Arfgap1-stimulated ARF1 GTP hydrolysis, GDP FP detection; inhibition, % at 16.5 µM; 0.26% of 360,000 active; AID 651572;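 active means inhibition above a per-plate limit, mean inhibition of low control wells plus 3 SD, cut at about 25% in these data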;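 further: 0% = DMSO wells with enzyme and 100% = wells lacking Arfgap1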
Target sequence (Q62848 1-136 limits assumed): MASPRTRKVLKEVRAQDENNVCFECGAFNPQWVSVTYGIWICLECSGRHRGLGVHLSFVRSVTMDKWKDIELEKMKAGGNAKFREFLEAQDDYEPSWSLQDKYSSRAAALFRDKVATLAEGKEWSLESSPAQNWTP
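Material: rat Arfgap1 catalytic domain, aa 1-136; also added: human ARF1(Δ1-17)-GTP substrate; compound dosing: one concentration, 16.5 µM, DMSO 1.26%; incubation: GTP hydrolysis reaction 2 h at 25 °C; measured by: Tracer-displacement fluorescence polarization with EDTA stop, 620/688 nm; evaluation: % inhibition from polarization; repeats: one replicate per compound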
MBD2 inh: blocks human MBD2 binding to methylated DNA; Q9UBB5; TR-FRET, MBD2 binding to methylated oligonucleotide; inhibition, % at 4.4 µM; 0.31% of 370,000 active; AID 686964; in the data active means inhibition above about 13%
TDP2 confirm: human TDP2 inhibition, confirmation; shares compounds with TDP2 absorb; recombinant human TDP2, absorbance read-out; inhibition, % at 12.8 µM; 22% of 1,100 active;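 further: 0% = vehicle with enzyme and 100% = no enzyme buffer only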
IN multimer up: counter-screen for LEDGF/p75 integration inhibitors: HIV-1 integrase multimerization activators | activation, % at 7.7 µM | 17% of 2,000 active | TR-FRET HIV-1 integrase multimerization, biochemical | shares compounds with LEDGF integ inh | AID 1053131; in the data active means activation above about 8.9%
TRFRET interf: optically interferes with TR-FRET readout in LEDGF counter-screen. inhibition, % at 7.7 µM. 2,000 tested, under 10 active. TR-FRET optical interference counterscreen, HIV-1 IN multimerization. shares compounds with LEDGF integ inh;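 active means inhibition above the mean over all tested compounds plus 3 SD, which no compound reached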;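 further: 0% = integrase with antibodies and DMSO and 100% = antibodies without integrase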
LEDGF integ conf: LEDGF/p75-dependent HIV-1 integration inhibition, confirmation. TR-FRET LEDGF/p75-dependent HIV-1 integration, biochemical. shares compounds with LEDGF integ inh. 36% of 2,000 active. inhibition, % at 3.7 µM. AID 1053136; in the data active means inhibition above about 14%
Numbers without * were called inactive; . = not tested or not shown. Unless noted, no stated cut-off is given here; in the data, active means inhibition above about 25%; inactive means the rest.

SMILES	UHRF1 MBD2 ctr	ASAP1 GAP inh	TDP2 absorb	LEDGF integ inh	ARFGAP1 inhibitor	MBD2 inh	TDP2 confirm	IN multimer up	TRFRET interf	LEDGF integ conf
CCNC(=O)N(C)[C@H]1C[C@H]2c3[nH]c4cccc(-c5cccc(F)c5)c4c3CCN2C(=O)[C@H]1[C@H](C)O	-1	.	-7	-1	.	1	.	.	.	.
O=C1C=C(N2CCCCC2)c2ccccc2C1=O	-1	-6	70*	29*	-10	-20	85*	6	-22	67*
Cc1[nH][nH]c(=O)c1C(c1c(C)[nH][nH]c1=O)c1cn(Cc2ccccc2Cl)c2ccccc12	23*	10	55*	20*	19	-5	34*	-3	9	13
O=[N+]([O-])c1ccc2c(c1)nc1n2CCN(c2ccccc2)C1	1	1	-2	17*	-5	2	.	0	-1	7
CNC(=O)c1ccc(OCc2ccccc2)c(OC)c1	0	5	3	0	-9	0	.	.	.	.
Cc1nnc(N/N=C/c2ccccc2F)n1N	8	-6	50*	56*	9	-2	8	1	-3	-4
COc1ccc(S(=O)(=O)N2CCOCC2)cc1NC(=O)Cc1c(Cl)cccc1Cl	-2	3	3	0	1	-3	.	.	.	.
Nc1ccc(Br)c2cccnc12	4	13	47*	54*	2	-15	41*	1	-4	53*
O=C(Cc1ccccc1[N+](=O)[O-])NCC1(c2cccc3c2OCO3)OCCO1	-1	-7	27*	3	-11	0	5	.	.	.
CCOC(=O)C(C)(C)N(Cc1cccc(C)c1)S(=O)(=O)c1ccc(Cl)c([N+](=O)[O-])c1	3	-7	-12	0	11	-2	.	.	.	.
Cc1oc(C)c2c(=O)ccc3c(c12)OC(N)=C(C#N)C3c1ccccc1 (centres undefined)	6	11	-17	15*	3	-1	.	-2	7	8
CCOP(=O)(O)c1ccccc1OCCOc1ccccc1P(=O)(O)OCC	4	-3	5	-3	3	-1	.	.	.	.
Cc1cc(=O)n(-c2ccc(O)cc2)[nH]1	6	0	56*	19*	-8	-4	15	1	-7	-5
Cc1cc(C)cc(C(=O)N/N=C/c2ccoc2)c1	4	13	8	3	-2	-4	.	.	.	.
O=C(c1cccc(C(F)(F)F)c1)N1CC[C@H]2[C@H](CCCN2Cc2ccccc2)C1	-3	.	2	-1	.	-1	.	.	.	.
COc1cc(/C=C2\C(=O)N(c3ccc(NC(C)=O)cc3)N=C2c2ccccc2)ccc1O	18	-6	54*	44*	11	8	12	4	-21	-1
CCN1C[C@@H]2[C@@H]3C(=O)N(Cc4ccccc4)C(=O)[C@@H]3[C@](CC)(C(=O)OC)N2C1=NCc1ccccc1	4	-5	3	0	-3	10	.	.	.	.
Cc1nnc(N/N=C/c2cccc(OCc3ccc(Cl)c(Cl)c3)c2)n1N	6	4	62*	57*	4	4	2	-1	2	-4
CN1CCCN(C(=O)CSc2nnc(-c3cccnc3)n2C2CCCCC2)CC1	-1	.	5	-1	.	3	.	.	.	.
CCOc1ccc(C2CC=C(C(=O)O)CN2S(=O)(=O)c2ccc(C)cc2)cc1 (centres undefined)	-2	.	-6	4	.	-2	.	.	.	.
O=C1/C(=C\c2ccc(O)c(O)c2)C(c2ccccc2)=NN1c1ccccc1	16	1	26*	19*	-14	-2	6	24*	-118	29*
CCCCn1c(NC(=O)c2ccc(Br)o2)c(S(=O)(=O)c2ccccc2)c2nc3ccccc3nc21	8	7	67*	17*	-9	3	23	0	-2	21*
CCc1nnc(N/N=C/c2cc(Br)c(O)cc2O)n1N	5	-18	37*	50*	-12	-5	3	11*	-53	-3
COc1cc(N)c2ncccc2c1Cl	5	11	47*	44*	-5	-19	.	-1	3	6
CCOC(=O)c1c(N)sc(=S)c2c1CCC2	16	2	-1	34*	0	4	.	1	-3	32*
SMILES	UHRF1 MBD2 ctr	ASAP1 GAP inh	TDP2 absorb	LEDGF integ inh	ARFGAP1 inhibitor	MBD2 inh	TDP2 confirm	IN multimer up	TRFRET interf	LEDGF integ conf
CCOc1cc(/C=N/Nc2nnc(C)n2N)ccc1OC(C)=O	8	-3	43*	30*	3	1	8	2	-7	4
Cc1ccc(NC(=S)NCC2CCCO2)cc1C (centres undefined)	0	-1	12	2	-2	0	.	.	.	.
O=C1C2(CCC13COC(c1ccc(O)cc1)OC3)COC(c1ccc(O)cc1)OC2 (centres undefined)	-3	-1	-4	-2	-7	0	.	.	.	.
COc1ccccc1Cc1c(-c2ccc(F)cc2)nc2ccc(Cl)cn12	-1	12	4	-3	4	-4	.	.	.	.
COc1ccc(CN2CN3Cc4ccccc4C3CS2(=O)=O)cc1 (centres undefined)	-3	.	11	-1	.	0	.	.	.	.
Cc1ccc(S(=O)(=O)NC2=NCN(CCN3CCOCC3)CN2)cc1	0	-2	3	22*	-5	0	.	-1	4	-1
O=C(NC1CCCCN(Cc2cccc(C(F)(F)F)c2)C1=O)c1cccc([N+](=O)[O-])c1 (centres undefined)	-1	.	0	0	.	4	.	.	.	.
COc1cccc(NC(=O)C2CC(=O)N=C(N)S2)c1 (centres undefined)	-2	3	5	17*	0	-6	.	0	-2	1
CCCNC1=C(N(C(C)=O)c2cccc(F)c2)C(=O)c2ccccc2C1=O	1	1	26*	17*	-8	-12	25*	-3	9	14*

Source: PubChem BioAssay
